Structures can show the parent of a compound that is named as a salt.

The first test concerns Trypanosoma brucei. The test is described as follows: Antitrypanosomal activity against Trypanosoma brucei 427 at pH 7.4. In kind it is functional, organism-based. An outline of the steps: (§1)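 In vitro assay against bloodstream-form T. brucei grown at pH 7.4. Concentrations inhibiting growth by 50% (IC50) and 90% (IC90) were calculated. Values are the mean of triplicate experiments ± SEM.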
`CCCCCCCCCCCCCCC12CC3CC(CC(C3)/C1=N\NC(=N)N)C2` came in with an IC50 of 840 nM and an IC90 of 1300 nM.
`CCCCCCC12CC3CC(CC(C3)/C1=N\NC(=N)N)C2` yielded an IC50 of more than 6000 nM.
The same measure, in the same setting: under `CCCCCCCCC12CC3CC(CC(C3)/C1=N\NC(=N)N)C2` stands more than 6000 nM.
Turning to `NC12CC3CC(CC(C3)C1)C2` [AMANTADINE HYDROCHLORIDE], the IC50 was more than 132000 nM and the IC90 is more than 132000 nM.
With `NC1C2CC3CC(C2)CC1(Cc1ccccc1)C3` (configuration not stated), the IC50 came out at 2070 nM and the IC90 was 2650 nM.
In the same order, the values of `CCCCCCCCC12CC3CC(CC(C3)C1N)C2` (configuration not stated) are 800 nM and 1060 nM.
On to `CC(N)C12CC3CC(CC(C3)C1)C2` (configuration not stated) [RIMANTADINE HYDROCHLORIDE], for which the IC90 is 14000 nM.
Take `CCCCCCCCCCC12CC3CC(CC(C3)/C1=N\NC(=N)N)C2`: inhibition was half-maximal at 90 nM (IC50) and the IC90 was determined as 110 nM.
In the same order, the values of `CCCCCCCCCCCCCCC12CC3CC(CC(C3)/C1=N\NC(N)=S)C2` are 420 nM and 540 nM.
`CCCCCCC12CC3CC(CC(C3)C1NCC)C2` (configuration not stated) gave an IC50 of more than 2000 nM.
As for `CCCCCCC12CC3CC(CC(C3)C1N)C2` (configuration not stated), the midpoint of inhibition, the IC50, lay at 1320 nM and the 90% effect level (IC90) was put at 1730 nM.
`CCCCCCCCCCCCC12CC3CC(CC(C3)C1NCC)C2` (configuration not stated) displayed an IC50 of 590 nM and an IC90 of 1060 nM.
In the same order, the values of `CCCCCCCCCCCCC12CC3CC(CC(C3)C1N)C2` (configuration not stated) are 470 nM and 670 nM.
In the same order, the values of `CCCCCCCCCCC12CC3CC(CC(C3)C1NCC)C2` (configuration not stated) are 1090 nM and 1650 nM.
In the same order, the values of `N=C(N)N/N=C1\C2CC3CC(C2)CC1(Cc1ccccc1)C3` are 410 nM and 470 nM.
Consider `CCCCCCCCCCC12CC3CC(CC(C3)C1N)C2` (configuration not stated), for which 480 nM corresponded to half-maximal inhibition (IC50) and the 90% effect level (IC90) was put at 670 nM.
The molecule `N=C(N)N/N=C1\C2CC3CC(C2)CC1(c1ccccc1)C3` came in with an IC50 of 2120 nM and an IC90 of 2810 nM.
In the same order, the values of `CCCCCCCCCCCCCCC12CC3CC(CC(C3)C1N)C2` (configuration not stated) are 920 nM and 1980 nM.
In the same order, the values of `CCCCCCC12CC3CC(CC(C3)/C1=N\NC(N)=S)C2` are 2810 nM and 5640 nM.

The next test concerns Trypanosoma brucei. The test is described as follows: Antitrypanosomal activity against Trypanosoma brucei. It counts as functional, organism-based. The essentials: as §1
As for `NC12CC3CC(C1)CC(C1CCCCC1)(C3)C2`, the IC50 stood at 520 nM.
On the same count and under the same terms, then `NCCC12CC3CC(C1)CC(c1ccccc1)(C3)C2`, with 620 nM; and `NC1CCC(C23CC4CC(CC(C4)C2)C3)CC1` (configuration not stated), with 330 nM.

The record behind these values is ChEMBL document CHEMBL1141571, “Design, synthesis, and trypanocidal activity of new aminoadamantane derivatives” (J Med Chem, 2008).
